Reference: ChEMBL document CHEMBL4425098, “Thiolactomycin-Based Inhibitors of Bacterial β-Ketoacyl-ACP Synthases with in Vivo Activity” (J Med Chem, 2016)
≈ marks a conversion by molar mass, not a printed value. Calls of active or inactive are those of the source. The calls are words filed in the database; no cut-off is given here.

How the values were obtained:
[1] = biological target: T1, 3-oxoacyl-[acyl-carrier-protein] synthase 2 (Staphylococcus aureus, UniProt Q5TKS0); test: Binding affinity to Staphylococcus aureus wild type FabF expressed in Escherichia coli BL21 (DE3) PlysS cells by intrinsic tryptophan fluorescence quenching-based fluorimetric method
T1 sequence (Q5TKS0 whole entry): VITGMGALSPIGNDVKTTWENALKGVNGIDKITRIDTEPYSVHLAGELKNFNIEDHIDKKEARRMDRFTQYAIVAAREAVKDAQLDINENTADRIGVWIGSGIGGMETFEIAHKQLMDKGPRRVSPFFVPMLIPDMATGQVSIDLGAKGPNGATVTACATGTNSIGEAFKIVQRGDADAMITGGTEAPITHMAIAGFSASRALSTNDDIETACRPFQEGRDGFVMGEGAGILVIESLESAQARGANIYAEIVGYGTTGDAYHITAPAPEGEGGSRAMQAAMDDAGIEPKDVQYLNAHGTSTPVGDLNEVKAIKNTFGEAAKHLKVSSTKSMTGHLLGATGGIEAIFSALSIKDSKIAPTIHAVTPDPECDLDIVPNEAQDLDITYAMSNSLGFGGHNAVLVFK

Staphylococcus aureus [2] = test: Antibacterial activity against methicillin-resistant Staphylococcus aureus BAA 1762 infected in sc dosed Swiss Webster mouse assessed as increase in survival rate administered 1 and 25 hrs post infection measured twice a day for 5 days; format: functional; conditions: BAA 1762, sc
Outline: (§1)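 Mice made neutropenic with cyclophosphamide 4 days and 1 day before infection. MRSA BAA 1762 was given IP as 0.5 mL of 5×10⁷ cells/mL in BHI. Analogues in water/ethanol, or vancomycin in water, were dosed SC at 100 mg/kg/inj at 1 and 25 h post infection. Survival was checked every 12 h for 5 days, n=6–7 per group. Average survival time was compared with vehicle by one-tailed t test.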

Yersinia pestis = test: Antibacterial activity against Yersinia pestis A1122 after 18 to 24 hrs by Alamar blue dye-based colorimetric assay; format: functional
[3] = biological target: 3-oxoacyl-[acyl-carrier-protein] synthase 2 (Staphylococcus aureus, UniProt Q5TKS0, C165Q); test: Binding affinity to Staphylococcus aureus FabF C165Q mutant expressed in Escherichia coli BL21 (DE3) PlysS cells by intrinsic tryptophan fluorescence quenching-based fluorimetric method
Outline: (§2)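 Kd by quenching of intrinsic tryptophan fluorescence (excitation 280 nm, emission 337 nm). Inhibitor stocks in DMSO or buffer were titrated into 1 μM His-tag-purified enzyme in 50 mM Tris-HCl, 150 mM NaCl, 1 mM DTT, pH 8.5. mtFabB was expressed in M. smegmatis MC²155; saFabF was expressed in E. coli BL21(DE3) pLysS.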

[4] = tested on: Mycobacterium tuberculosis; test: Antibacterial activity against Mycobacterium tuberculosis H37Rv after 6 days by Alamar blue dye-based colorimetric assay; format: functional; conditions: 144 h
Outline: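 M. tuberculosis H37Rv grown to early-mid log phase in Middlebrook 7H9 with 10% OADC and 0.05% Tween 80, added to 1:2 serial compound dilutions, and grown for 6 days at 37°C. Alamar blue then added for a further 24 h. MIC taken as the concentration preventing visible growth and Alamar blue reduction in all replicates.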

Staphylococcus aureus [5] = test: Antibacterial activity against methicillin-resistant Staphylococcus aureus BAA 1762 infected in Swiss Webster mouse assessed as survival time at 100 mg/kg, sc administered 1 and 25 hrs post infection measured twice a day for 5 days; format: functional; outline: as §1
Staphylococcus aureus [6] = test: Antibacterial activity against methicillin-sensitive Staphylococcus aureus RN4220 after 18 to 24 hrs by Alamar blue dye-based colorimetric assay; format: functional
Outline: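 Two-fold serial dilutions from 512 down to 0.25 μg/mL in CAMHB (microbroth dilution); incubated 37 °C for 18–24 h, then Alamar Blue added for a further 4 h. Absorbance read at 570 and 600 nm; percent growth reduction plotted against concentration, MIC90 from non-linear regression; growth and MICs confirmed by optical density.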

Staphylococcus aureus [7] = test: Antibacterial activity against methicillin-resistant Staphylococcus aureus BAA 1762 after 18 to 24 hrs by Alamar blue dye-based colorimetric assay; format: functional
Klebsiella pneumoniae [8] = test: Antibacterial activity against Klebsiella pneumoniae KPC2ST258 infected in Swiss Webster mouse assessed as survival time at 100 mg/kg, sc administered 1, 12 and 24 hrs post infection measured every 12 hrs for 7 days; format: functional
Outline: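 K. pneumoniae KPC2ST258 was given IP as 5×10⁶ cfu in BHI broth. Drugs in saline/PEG400/ethanol (40/20/40) were injected SC at 100 mg/kg/inj at 1, 12 and 24 h post infection. Mice were checked every 12 h for 7 days, n=8–10 per group. Average survival time was compared with vehicle by one-tailed t test.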

Francisella tularensis = test: Antibacterial activity against Francisella tularensis LVS after 18 to 24 hrs by Alamar blue dye-based colorimetric assay; format: functional
[9] = tested on: Burkholderia pseudomallei; test: Antibacterial activity against Burkholderia pseudomallei after 18 to 24 hrs by Alamar blue dye-based colorimetric assay; format: functional
Klebsiella pneumoniae [10] = test: Antibacterial activity against Klebsiella pneumoniae KPC2ST258 after 18 to 24 hrs by Alamar blue dye-based colorimetric assay; format: functional, organism-based
[11] = tested on: Mycobacterium tuberculosis; test: Binding affinity to Mycobacterium tuberculosis wild type FabB expressed in Mycobacterium smegmatis MC2 155 by WaterLOGSY-based competition assay
Staphylococcus aureus [12] = test: Antibacterial activity against methicillin-resistant Staphylococcus aureus BAA 1762 infected in Swiss Webster mouse assessed as increase in survival rate at 100 mg/kg, sc administered 1 and 25 hrs post infection measured twice a day for 5 days relative to vehicle-treated control; format: functional, organism-based; outline: as §1
[13] = Binding affinity to Mycobacterium tuberculosis wild type FabB expressed in Mycobacterium smegmatis MC2 155 by intrinsic tryptophan fluorescence quenching-based fluorimetric method; outline: as §2
THP-1 = test: Cytotoxicity against human THP1 cells at < 100 ug/ml after 2 days by Alamar blue assay; format: cell-based; conditions: thp-1, 48 h

C=C/C(C)=C/[C@@]1(C)SC(=O)C(C(=O)C(F)(F)F)=C1O
Kd [1]: 58.4 µM | ED50 (Staphylococcus aureus [2]): 125 mg/kg | MIC90 (Yersinia pestis): > 250 µg/mL | Kd [3]: 56.2 µM | MIC90 [4]: 100 µg/mL (≈ 342 µM) | MSD (Staphylococcus aureus [5]): 3 days | MIC90 (Staphylococcus aureus [6]): > 64 µg/mL | MIC90 (Staphylococcus aureus [7]): 64 µg/mL (≈ 219 µM) | MSD (Klebsiella pneumoniae [8]): 5.1 days | MIC90 (Francisella tularensis): 98.1 µg/mL (≈ 336 µM) | Activity [9]: inactive

GENTAMICIN
MIC (Klebsiella pneumoniae [10]): < 1 µg/mL | MSD (Klebsiella pneumoniae [8]): 6.2 days

C=C/C(C)=C/[C@@]1(C)SC(=O)C(C(=O)CCCCCCCCCCCCCCC)=C1O
Kd [1]: > 200 µM | MIC90 (Yersinia pestis): > 250 µg/mL | MIC90 [4]: 100 µg/mL (≈ 230 µM) | MIC90 (Staphylococcus aureus [6]): 0.5 µg/mL (≈ 1.15 µM) | MIC90 (Staphylococcus aureus [7]): 1 µg/mL (≈ 2.3 µM) | MIC90 (Francisella tularensis): 3.9 µg/mL (≈ 8.97 µM) | Activity [9]: inactive

CN[C@H](CC(C)C)C(=O)N[C@H]1C(=O)N[C@@H](CC(N)=O)C(=O)N[C@H]2C(=O)N[C@H]3C(=O)N[C@H](C(=O)N[C@H](C(=O)O)c4cc(O)cc(O)c4-c4cc3ccc4O)[C@H](O)c3ccc(c(Cl)c3)Oc3cc2cc(c3O[C@@H]2O[C@H](CO)[C@@H](O)[C@H](O)[C@H]2O[C@H]2C[C@](C)(N)[C@H](O)[C@H](C)O2)Oc2ccc(cc2Cl)[C@H]1O [VANCOMYCIN]
ED50 (Staphylococcus aureus [2]): < 30 mg/kg | MSD (Staphylococcus aureus [5]): 5 days

C=C/C(C)=C/[C@@]1(C)SC(=O)C(CCCCN=[N+]=[N-])=C1O
Kd [1]: 107 µM | MIC90 (Yersinia pestis): > 250 µg/mL | MIC90 [4]: 100 µg/mL (≈ 341 µM) | MIC90 (Staphylococcus aureus [6]): > 64 µg/mL | MIC90 (Staphylococcus aureus [7]): > 100 µg/mL | MIC90 (Francisella tularensis): 15.3 µg/mL (≈ 52.1 µM)

C=C/C(C)=C/[C@@]1(C)SC(=O)C=C1OCC(=O)NCCn1cc(CNC(=O)c2ccc(NS(=O)(=O)c3ccc(F)cc3)cc2)nn1
Activity [11]: inactive | MIC90 [4]: > 100 µg/mL | MIC90 (Staphylococcus aureus [6]): > 64 µg/mL | MIC90 (Staphylococcus aureus [7]): > 64 µg/mL | MIC90 (Francisella tularensis): > 256 µg/mL

C=C/C(C)=C/[C@@]1(C)SC(=O)C=C1OCC(=O)NCCN=[N+]=[N-]
Activity [11]: inactive | MIC90 [4]: > 100 µg/mL | MIC90 (Staphylococcus aureus [6]): > 64 µg/mL | MIC90 (Staphylococcus aureus [7]): > 64 µg/mL | MIC90 (Francisella tularensis): 39 µg/mL (≈ 121 µM)

C=C/C(C)=C/[C@@]1(C)SC(=O)C(C(=O)CCCCCc2ccc(-c3ccccc3)cc2)=C1O
Kd [1]: 35.2 µM | MIC90 (Yersinia pestis): > 250 µg/mL | Kd [3]: 33 µM | MIC90 [4]: 50 µg/mL (≈ 112 µM) | MIC90 (Staphylococcus aureus [6]): 0.5 µg/mL (≈ 1.12 µM) | MIC90 (Staphylococcus aureus [7]): 1 µg/mL (≈ 2.24 µM) | MIC90 (Francisella tularensis): 0.21 µg/mL (≈ 0.47 µM) | Activity (Staphylococcus aureus [12]): Active | Activity [9]: inactive

C=C/C(C)=C/[C@@]1(C)SC(=O)C=C1OCC(=O)NCCNC(=O)OC(C)(C)C
Activity [11]: inactive | MIC90 [4]: > 100 µg/mL | MIC90 (Staphylococcus aureus [6]): > 64 µg/mL | MIC90 (Staphylococcus aureus [7]): > 64 µg/mL | Ki [13]: > 200 µM | MIC90 (Francisella tularensis): 54 µg/mL (≈ 136 µM)

C=C/C(C)=C/[C@@]1(C)SC(=O)C=C1O
MIC90 (Yersinia pestis): 250 µg/mL (≈ 1270 µM) | Activity [11]: inactive | MIC90 [4]: > 100 µg/mL | MIC90 (Staphylococcus aureus [6]): 150 µg/mL (≈ 764 µM) | MIC90 (Staphylococcus aureus [7]): 100 µg/mL (≈ 509 µM) | MIC90 (Francisella tularensis): 124 µg/mL (≈ 632 µM) | Activity [9]: inactive

C=C/C(C)=C/[C@@]1(C)SC(=O)C(C(C)=O)=C1O
Kd [1]: 14.2 µM | MIC90 (Yersinia pestis): > 250 µg/mL | Kd [3]: 11.9 µM | MIC90 [4]: 12.5 µg/mL (≈ 52.5 µM) | MIC90 (Staphylococcus aureus [6]): 64 µg/mL (≈ 269 µM) | MIC90 (Staphylococcus aureus [7]): 32 µg/mL (≈ 134 µM) | MSD (Klebsiella pneumoniae [8]): 4.6 days | MIC90 (Francisella tularensis): 8.8 µg/mL (≈ 36.9 µM) | Activity (Staphylococcus aureus [12]): Active | Activity [9]: inactive

C=C/C(C)=C/[C@@]1(C)SC(=O)C(CCCCc2ccc(Br)cc2)=C1O
Kd [1]: 92 µM | MIC90 (Yersinia pestis): > 250 µg/mL | MIC90 [4]: 12.5 µg/mL (≈ 30.7 µM) | MIC90 (Staphylococcus aureus [6]): 32 µg/mL (≈ 78.6 µM) | MIC90 (Staphylococcus aureus [7]): 50 µg/mL (≈ 123 µM) | MIC90 (Francisella tularensis): 2.2 µg/mL (≈ 5.4 µM)

C=C/C(C)=C/[C@@]1(C)SC(=O)C=C1OCC(=O)NCCn1cc(CNC(=O)[C@H](O)C(C)(C)CO)nn1
Activity [11]: inactive | MIC90 [4]: 100 µg/mL (≈ 197 µM) | MIC90 (Staphylococcus aureus [6]): > 64 µg/mL | MIC90 (Staphylococcus aureus [7]): > 64 µg/mL | MIC90 (Francisella tularensis): 159 µg/mL (≈ 313 µM)

C=C/C(C)=C/[C@@]1(C)SC(=O)C(C)=C1O [THIOLACTOMYCIN]
Activity (THP-1): Non-Toxic | Kd [1]: 107 µM | MIC90 (Yersinia pestis): 8 µg/mL (≈ 38 µM) | Kd [3]: 88 µM | Activity [11]: inactive | MIC90 [4]: 3.1 µg/mL (≈ 14.7 µM) | MIC90 (Staphylococcus aureus [6]): 75 µg/mL (≈ 357 µM) | MIC90 (Staphylococcus aureus [7]): 75 µg/mL (≈ 357 µM) | MSD (Klebsiella pneumoniae [8]): 3.25 days | MIC90 (Francisella tularensis): 2.8 µg/mL (≈ 13.3 µM) | Activity (Staphylococcus aureus [12]): Active | MIC [9]: 8 µg/mL (≈ 38 µM)

C=C/C(C)=C/[C@@]1(C)SC(=O)C(CCCCc2ccc(-c3ccccc3)cc2)=C1O
Kd [1]: 131 µM | MIC90 (Yersinia pestis): > 250 µg/mL | MIC90 [4]: 12.5 µg/mL (≈ 30.9 µM) | MIC90 (Staphylococcus aureus [6]): 16 µg/mL (≈ 39.5 µM) | MIC90 (Staphylococcus aureus [7]): 25 µg/mL (≈ 61.8 µM) | MIC90 (Francisella tularensis): 1.9 µg/mL (≈ 4.7 µM)
